Compound activity from PubChem.
MOR-DOR ag: agonists of human mu-delta opioid receptor heterodimerization | P35372+P41143 | AID 504326 | actives 0.3% (n = 340,000) | cells, OPRM1-OPRD1 heterodimerization, luminescence | activation, % at 9.3 µM; in the data active means activation above about 18%;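 further: 0% = vehicle-treated cells and 100% = reference agonist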
OPRM1-OPRD1 inv: mu-delta opioid heterodimer inverse agonism; cell-based MOR-DOR heterodimer luminescence; inhibition, % at 9.3 µM; actives 0.21% (n = 340,000); in the data active means inhibition above about 22%, passing the limit was not always enough;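 further: 0% = cells with DMSO and 100% = wells without cells with DMSO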
MC4R antagonist: blocks human MC4R cAMP signaling; actives 0.48% (n = 360,000); AID 540295; MC4R-expressing cells, MTII-stimulated cAMP, LANCE TR-FRET; inhibition, % at 6.5 µM; P32245;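 active means inhibition above its plate's cutoff, the mean of tested wells on that plate plus 3 SD, cut at about 29% in these data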;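 further: 0% = Melanotan II alone and 100% = Melanotan II plus saturating MCL0020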
Target sequence (P32245 whole entry, looked up): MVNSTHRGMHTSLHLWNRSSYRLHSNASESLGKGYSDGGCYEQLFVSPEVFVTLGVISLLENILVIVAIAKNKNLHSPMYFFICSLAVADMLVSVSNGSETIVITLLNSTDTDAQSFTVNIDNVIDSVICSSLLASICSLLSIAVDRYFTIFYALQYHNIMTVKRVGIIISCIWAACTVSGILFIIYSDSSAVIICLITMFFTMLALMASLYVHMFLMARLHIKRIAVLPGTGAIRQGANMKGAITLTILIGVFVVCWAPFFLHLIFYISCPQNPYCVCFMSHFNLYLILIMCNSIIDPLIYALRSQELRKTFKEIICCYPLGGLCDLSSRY
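Assay system: U2OS-MC4R stable cell line; Also added: Melanotan II; Technique: Eu-cAMP/anti-cAMP TR-FRET, emission 671 nm; Times: 30-min compound, 1-h challenge, 1-h detection, room temperature.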
HTR5A inv ctr: inverse agonist of human HTR5A in OPRM1-OPRD1 counter-screen; P47898; actives 0.083% (n = 340,000); inhibition, % at 9.3 µM; HTR5A cell line, luminescence, inverse agonism; in the data active means inhibition mostly above about 23%, no sharp cut-off; inactive means mostly below about 18%;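 further: 0% = cells with DMSO and 100% = no-cell wells with DMSO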
MC4R ag barr: activates human MC4R beta-arrestin recruitment. P32245. U2OS MC4R beta-arrestin complementation, luminescence; percent of melanotan II response, DMSO zero. activation, % at 8.9 µM. actives 0.98% (n = 360,000);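 active means activation above a per-plate cutoff, the mean activation of sample wells on that plate plus 3 SD, cut at about 8% in these data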
HTR5A ag: HTR5A agonism, opioid heterodimer counter-screen | P47898 | HTR5A agonist assay, luminescence, cell-based | activation, % at 9.3 µM | actives 0.61% (n = 340,000) | AID 504692; in the data active means activation mostly above about 9.5%, no sharp cut-off; inactive means mostly below about 7.6%;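 further: 0% = cells with vehicle only and 100% = reference agonist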
Active calls of the source: *; i = inactive; . = no result shown. A selection: hits, their analogues and other compounds. The true share with any hit is near 2.4%.

SMILES | MOR-DOR ag | OPRM1-OPRD1 inv | MC4R antagonist | HTR5A inv ctr | MC4R ag barr | HTR5A ag
COc1cc(/C=C/C(=O)OCC(=O)Nc2cc(S(=O)(=O)N(C)C)ccc2Cl)ccc1O | -1 | 5 | 14 | 14 | 8.9* | 9
COc1ccc2c(c1)C=C(CN1CCN(C3CCCC3)C(CCO)C1)CO2 (stereo not drawn) | -2 | 9 | 2 | 9 | -2 | -3
CCOC(=O)COc1c(/C=N\O)cc(Cl)cc1OC | -5 | 22 | -6 | 11 | -2 | 0
CCN(CC)c1nc2ccccc2n2cnnc12 | 0 | -2 | 5 | 15 | -1 | 13*
Cc1cccc(-c2noc(CCCC(=O)NC3CCCCC3)n2)c1 | 0 | -2 | 3 | 7 | -2 | -3
CC(C)Oc1ccc2c(c1)OC(c1ccccc1)(C(F)(F)F)NC2=O (stereo not drawn) | 5 | -27 | 3 | -21 | 8.5* | 4
NC(=O)c1cccc(-c2cc(Nc3ccc(OC(F)(F)F)cc3)ncn2)c1 | 1 | -4 | 2 | 20 | 2 | -2
Cc1ccc(-c2nn(-c3cccc(F)c3)cc2CN(Cc2nccn2C)C(C)C)o1 | 0 | 1 | 14 | 11 | -2 | -4
CCNc1nc(NCC)nc(SCCOC(=O)Nc2ccc(Cl)cc2Cl)n1 | 6 | -34 | 26 | 1 | 8.9* | 3
C=CCOc1ccccc1CN(C(=O)CCl)c1ccc2c(c1)OCO2 | 45* | -240 | 9 | -142 | 15* | 53*
CC(C)(C)OC(=O)NCCCCCNC(=O)c1[nH]cnc1C(=O)Nc1ccc(Cl)cc1 | 6 | -33 | 27 | -4 | -1 | 1
O=C(CSc1ccc(-c2ccc3c(c2)OCO3)nn1)Nc1nccs1 | -2 | 7 | 3 | -35 | 9.5* | 5
CC(=O)N1CCN(c2nc(-c3ccco3)c3c(c2C#N)CC(C)(C)SC3)CC1 | -2 | 7 | 8 | -8 | -1 | 4
COC(=O)c1cccc(NC(=O)CCNC(=O)c2ccco2)c1 | 3 | -16 | -1 | -29 | 3 | 13*
CC1=C(CCN2CCN(C3CCCC3)C(CCO)C2)C(C)(C)CCC1 (stereo not drawn) | 5 | -28 | 8 | -31 | -2 | -1
CN1CCN(C2CCN(c3cccc(Cl)c3)CC2)CC1CCO (stereo not drawn) | -2 | 8 | 6 | -3 | -2 | 1
CCN(c1ccccc1)S(=O)(=O)c1ccc(Cl)c(C(=O)NCC2CCCO2)c1 (stereo not drawn) | -1 | 8 | 2 | -29 | -2 | 3
O=C(CSc1ncnc2c1oc1ccccc12)Nc1nc2ccccc2s1 | 5 | -24 | 8 | -12 | 8.6* | 4
CCOC(=O)C(=CNc1cc(C)nn1-c1ccc(Cl)cc1)C(=O)OCC | 8 | -42 | 16 | -36 | 6 | 10*
Cc1ccc(S(=O)(=O)N/N=C/c2ccc(OC3CSC3)cc2)cc1 | 7 | -38 | -3 | -22 | 9.5* | 4
Cc1ccc(C(C)C)c(OCC(=O)OCC(=O)c2c(N)n(C)c(=O)n(C)c2=O)c1 | 2 | -9 | 0 | -19 | -3 | 8
CC(=O)Nc1sc2c(c1C(c1cccs1)N1CCOCC1)CCCC2 (stereo not drawn) | -1 | 3 | 6 | -5 | 0 | 13*
O=C(CN1CCCCC1)NC(=O)NC1CCCC1 | -2 | 12 | -2 | -15 | -2 | 6
CC(C)c1ccc(S(=O)(=O)/N=C2\C=C(NS(=O)(=O)c3ccccc3)C(=O)c3ccccc32)cc1 | -5 | 30* | 7 | 15 | 2 | -6
Cc1cc(C)c2sc(N(CCCN(C)C)C(=O)c3ccc(S(=O)(=O)N4CCc5ccccc5C4)cc3)nc2c1 | 29* | -158 | -1 | -82 | 39* | 33*
SMILES | MOR-DOR ag | OPRM1-OPRD1 inv | MC4R antagonist | HTR5A inv ctr | MC4R ag barr | HTR5A ag
Cn1c2ccccc2c(=O)c2ccc(NCCc3cccs3)cc21 | 6 | -35 | 3 | -19 | 2 | 14*
CC(=O)Nc1ccc(NC(=O)C(C)OC(=O)c2ccc(S(=O)(=O)N3CCCCCC3)cc2)cc1 (stereo not drawn) | -1 | 5 | -4 | -3 | 0 | 1
Cc1ccc(S(=O)(=O)Nc2ccc(NC(=O)Nc3cccc(C(F)(F)F)c3)cc2)cc1 | 28* | -144 | 14 | -8 | 9.2* | 21*
CC1(C(=O)NS(=O)(=O)C2CC2)CCCN(C(=O)/C=C/c2ccccc2)C1 (stereo not drawn) | . | . | 9 | . | -1 | .
O=C(Nc1cccc(C(=O)O)c1)/C(=C\c1ccc(F)cc1)NC(=O)c1ccco1 | 0 | 2 | 3 | -8 | 1 | 3
CC1(C)CC2CC(C)(CN2C(=O)c2cc(-c3ccc(O)cc3)on2)C1 (stereo not drawn) | 7 | -39 | -8 | -6 | 8.9* | 2
O=C(CSc1nnnn1-c1ccc(Cl)cc1)NC(=O)Nc1ccc2c(c1)OCCO2 | 4 | -22 | -3 | 10 | 9.3* | -1
COc1ccc(C2C(C#N)=C(N)Oc3c2c(C)nn3-c2ccccc2)cc1Cn1nc(C)c([N+](=O)[O-])c1C (stereo not drawn) | 0 | -2 | 16 | -40 | 1 | 14*
CCCC1(C(=O)O)NC(c2ccccc2O)C2C(=O)N(c3cccc(Cl)c3)C(=O)C21 (stereo not drawn) | -3 | 16 | -6 | -42 | 0 | 14*
Cc1cc(-c2nn(-c3ccccc3F)cc2CNCCc2cnc[nH]2)c(C)s1 | 144* | i | 11 | -9 | -1 | -3
Cc1cccc(NC(=O)c2cc(-c3cccnc3)nc3c(C)cccc23)n1 | 8 | -45 | 2 | -9 | 7 | 11*
COc1ccc2sc(N(CCCN(C)C)C(=O)c3ccc(S(=O)(=O)N4CCCC4)cc3)nc2c1 | -1 | 6 | 1 | 14 | 2 | 5
O=C(/C=C/c1ccccc1)OCC(=O)c1c[nH]c2ccccc12 | 0 | -1 | 3 | 11 | 9.3* | -3
C=CCNC(=O)N1CCC(n2nccc2NC(=O)CCCc2ccccc2)CC1 | -3 | 15 | 3 | -24 | 1 | -4
CN(CC(=O)NCc1ccc(F)cc1)CC(=O)Nc1ccc(Cl)c(C(F)(F)F)c1 | 4 | -27 | 9 | -29 | 9.0* | 4
C#CCOCCOCCOCCNc1nc(N2CCN(C(=O)CCCCCCCCCCNC(=O)[C@H](CCCCN)n3cc(CCO)nn3)CC2)nc(N2CCN(C(=O)CCCCCCCCCCNC(=O)[C@H](CCCCN)n3cc(CCO)nn3)CC2)n1 | -3 | 13 | 4 | -28 | 0 | 4
O=C(N/N=C/c1ccc(OC(=O)c2ccccc2Br)cc1)c1ccccn1 | 0 | -1 | -4 | -15 | 8.9* | 6
COc1ccc(/C=C/C(=O)NC(=S)Nc2ccccc2)cc1OC | -2 | 13 | 16 | -5 | 9.1* | 1
O=C1Nc2ccccc2S/C1=C/Nc1cccc(Cl)c1 | 23* | -121 | -4 | 3 | 13* | 14*
COC(=O)c1c(-n2cnnn2)sc(C)c1C | -2 | 12 | -3 | -16 | -1 | 12*
